pIC50, pKi: −log10 of the molar value.
Key:
[1] = biological target: T1, Glutamate NMDA receptor; GRIN1/GRIN2B (Homo sapiens, UniProt Q05586+Q13224); assay: In vitro inhibition of Glu/Gly stimulated [Ca2+] influx in LtK-cells expressing the hNR1a/NR2B receptor; format: functional
Outline: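 Fluorescence readout of Ca2+ flux stimulated by glutamate/glycine in Ltk- cells stably expressing human NR1a/NR2B, measured as inhibition. IC50 is the geometric mean of at least n = 4, with 2×SEGM given.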

[2] = biological target: Voltage-gated inwardly rectifying potassium channel KCNH2 (Homo sapiens, UniProt Q12809); assay: In vitro inhibition of MK-499 binding to hERG in HEK293 cells; format: cell-based; details: read-out: IP
[3] = biological target: T1, Glutamate NMDA receptor; GRIN1/GRIN2B; assay: Compound was evaluated for in vitro inhibition of [3H][(E)-N-(2-methoxybenzyl)cinnamamidine binding to human NR1a/NR2B receptors expressed in LtK-cells; format: cell-based
[4] = biological target: T2, Adrenergic receptor alpha-1 (Rattus norvegicus, UniProt P15823+P23944+P43140); assay: In vitro inhibitory activity against alpha-1 adrenergic receptor binding to rat brain membranes; design: species or system Membrane
T2 sequence (P15823 whole entry): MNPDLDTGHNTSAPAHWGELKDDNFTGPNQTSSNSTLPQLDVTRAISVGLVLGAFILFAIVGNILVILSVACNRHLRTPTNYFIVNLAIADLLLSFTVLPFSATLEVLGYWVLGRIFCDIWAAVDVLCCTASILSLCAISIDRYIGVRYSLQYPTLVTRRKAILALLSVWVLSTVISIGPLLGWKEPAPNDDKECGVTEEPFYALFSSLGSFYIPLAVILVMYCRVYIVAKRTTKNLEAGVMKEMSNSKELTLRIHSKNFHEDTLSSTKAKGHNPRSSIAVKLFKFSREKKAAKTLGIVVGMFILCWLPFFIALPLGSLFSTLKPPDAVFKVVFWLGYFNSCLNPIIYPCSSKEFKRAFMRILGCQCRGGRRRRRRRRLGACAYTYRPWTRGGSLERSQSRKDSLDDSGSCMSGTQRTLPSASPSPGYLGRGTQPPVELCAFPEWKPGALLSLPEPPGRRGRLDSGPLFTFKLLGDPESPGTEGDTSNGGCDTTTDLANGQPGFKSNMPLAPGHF
T2 sequence (P23944 whole entry): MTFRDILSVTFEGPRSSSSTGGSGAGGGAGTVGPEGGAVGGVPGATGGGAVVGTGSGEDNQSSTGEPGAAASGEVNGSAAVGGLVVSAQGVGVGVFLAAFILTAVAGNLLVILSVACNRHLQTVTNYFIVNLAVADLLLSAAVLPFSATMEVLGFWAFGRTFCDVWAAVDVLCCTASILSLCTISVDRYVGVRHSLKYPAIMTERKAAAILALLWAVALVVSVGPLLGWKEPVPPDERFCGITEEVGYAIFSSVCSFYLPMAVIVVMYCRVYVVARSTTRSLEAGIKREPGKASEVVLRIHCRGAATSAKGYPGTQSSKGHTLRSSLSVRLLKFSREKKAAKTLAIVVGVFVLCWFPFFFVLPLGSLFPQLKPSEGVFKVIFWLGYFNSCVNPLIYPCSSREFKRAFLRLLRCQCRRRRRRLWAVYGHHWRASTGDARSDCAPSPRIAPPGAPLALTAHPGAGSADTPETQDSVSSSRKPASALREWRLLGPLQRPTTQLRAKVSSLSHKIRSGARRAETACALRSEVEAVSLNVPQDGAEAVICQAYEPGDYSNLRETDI
T2 sequence (P43140 whole entry): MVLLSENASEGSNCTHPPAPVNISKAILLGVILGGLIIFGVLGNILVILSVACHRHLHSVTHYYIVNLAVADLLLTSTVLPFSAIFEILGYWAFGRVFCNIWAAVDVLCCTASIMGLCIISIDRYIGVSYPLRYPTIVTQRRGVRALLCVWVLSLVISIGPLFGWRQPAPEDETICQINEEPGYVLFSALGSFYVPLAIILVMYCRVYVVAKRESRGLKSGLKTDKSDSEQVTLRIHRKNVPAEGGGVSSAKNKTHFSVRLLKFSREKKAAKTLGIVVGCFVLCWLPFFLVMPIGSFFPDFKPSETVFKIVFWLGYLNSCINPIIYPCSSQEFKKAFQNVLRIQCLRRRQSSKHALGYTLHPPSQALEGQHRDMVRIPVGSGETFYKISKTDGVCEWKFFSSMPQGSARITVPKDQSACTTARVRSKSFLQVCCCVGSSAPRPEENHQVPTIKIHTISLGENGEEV
Outline: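 Competition binding to α1-adrenergic receptors on membranes prepared from rat brain, using the prazosin binding assay. IC50 is the geometric mean of at least 4 determinations.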

[5] = Half-life in rats was determined; format: ADME, organism-based; details: rat, in vivo
Outline: (§1)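 Conscious male Sprague-Dawley rats (n = 3–4) given single doses: 2 mg/kg iv in 100% DMSO, or 10 mg/kg po by gavage in 1% methylcellulose. Plasma was sampled at multiple times up to 24 h. Interanimal variability was below 20%.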

Rattus norvegicus = assay: Compound was evaluated in vivo for carrageenan induced mechanical hyperalgesia in rats, perorally; format: functional
Outline: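 Male Sprague-Dawley rats (100–120 g) received 4.5 mg carrageenan intraplantar, with a 3 h post-injection paw pressure (vocalization) threshold. Agent was gavaged in 1% methylcellulose suspension (n = 8/dose) 1 h before the reading. Response is expressed as % of carrageenan hyperalgesia; the highest oral dose was 30 mg/kg, one determination.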

[6] = Plasma clearance (in vivo) in rats was determined; format: ADME, organism-based; details: rat; outline: as §1
[7] = Oral bioavailability in rat; format: ADME, organism-based; details: in vivo; outline: as §1

T1 sequence (Q13224 whole entry, other chains not shown): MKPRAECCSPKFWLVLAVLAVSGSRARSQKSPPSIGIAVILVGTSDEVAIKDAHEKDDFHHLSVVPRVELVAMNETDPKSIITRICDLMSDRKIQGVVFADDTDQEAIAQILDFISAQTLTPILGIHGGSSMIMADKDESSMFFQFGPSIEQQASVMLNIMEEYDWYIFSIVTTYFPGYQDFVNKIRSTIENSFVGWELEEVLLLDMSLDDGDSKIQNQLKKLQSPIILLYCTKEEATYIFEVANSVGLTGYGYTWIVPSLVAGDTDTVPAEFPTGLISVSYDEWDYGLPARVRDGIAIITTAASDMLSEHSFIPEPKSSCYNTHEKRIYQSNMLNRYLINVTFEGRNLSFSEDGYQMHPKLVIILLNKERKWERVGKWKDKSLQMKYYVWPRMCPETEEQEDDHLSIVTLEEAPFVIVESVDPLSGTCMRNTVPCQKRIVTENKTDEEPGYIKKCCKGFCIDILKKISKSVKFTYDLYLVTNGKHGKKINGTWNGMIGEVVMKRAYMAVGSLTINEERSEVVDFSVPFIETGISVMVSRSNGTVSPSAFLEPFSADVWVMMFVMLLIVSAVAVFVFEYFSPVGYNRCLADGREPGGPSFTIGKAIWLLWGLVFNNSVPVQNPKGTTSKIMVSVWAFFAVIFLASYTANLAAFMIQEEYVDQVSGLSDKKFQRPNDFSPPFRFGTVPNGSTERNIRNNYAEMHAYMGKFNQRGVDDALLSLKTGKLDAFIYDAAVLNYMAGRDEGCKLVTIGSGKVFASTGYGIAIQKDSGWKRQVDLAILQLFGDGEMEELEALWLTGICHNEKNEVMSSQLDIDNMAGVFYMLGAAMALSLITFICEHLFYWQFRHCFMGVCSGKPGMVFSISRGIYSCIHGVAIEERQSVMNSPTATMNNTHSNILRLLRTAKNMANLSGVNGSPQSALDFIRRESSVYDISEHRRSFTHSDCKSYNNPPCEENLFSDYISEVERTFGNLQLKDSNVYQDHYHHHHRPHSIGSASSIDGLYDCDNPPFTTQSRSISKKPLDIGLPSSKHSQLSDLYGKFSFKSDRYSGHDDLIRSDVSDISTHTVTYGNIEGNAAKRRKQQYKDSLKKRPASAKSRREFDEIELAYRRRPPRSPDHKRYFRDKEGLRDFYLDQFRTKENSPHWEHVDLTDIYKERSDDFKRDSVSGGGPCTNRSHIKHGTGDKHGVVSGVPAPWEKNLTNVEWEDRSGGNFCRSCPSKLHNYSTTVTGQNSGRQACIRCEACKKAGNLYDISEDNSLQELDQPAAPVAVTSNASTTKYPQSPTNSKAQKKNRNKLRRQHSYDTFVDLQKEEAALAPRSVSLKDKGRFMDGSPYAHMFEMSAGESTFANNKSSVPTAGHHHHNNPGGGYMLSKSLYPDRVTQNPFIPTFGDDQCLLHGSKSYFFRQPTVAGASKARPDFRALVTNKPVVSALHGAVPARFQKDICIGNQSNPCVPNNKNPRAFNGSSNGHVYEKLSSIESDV
Sequence of Voltage-gated inwardly rectifying potassium channel KCNH2 (Q12809 whole entry): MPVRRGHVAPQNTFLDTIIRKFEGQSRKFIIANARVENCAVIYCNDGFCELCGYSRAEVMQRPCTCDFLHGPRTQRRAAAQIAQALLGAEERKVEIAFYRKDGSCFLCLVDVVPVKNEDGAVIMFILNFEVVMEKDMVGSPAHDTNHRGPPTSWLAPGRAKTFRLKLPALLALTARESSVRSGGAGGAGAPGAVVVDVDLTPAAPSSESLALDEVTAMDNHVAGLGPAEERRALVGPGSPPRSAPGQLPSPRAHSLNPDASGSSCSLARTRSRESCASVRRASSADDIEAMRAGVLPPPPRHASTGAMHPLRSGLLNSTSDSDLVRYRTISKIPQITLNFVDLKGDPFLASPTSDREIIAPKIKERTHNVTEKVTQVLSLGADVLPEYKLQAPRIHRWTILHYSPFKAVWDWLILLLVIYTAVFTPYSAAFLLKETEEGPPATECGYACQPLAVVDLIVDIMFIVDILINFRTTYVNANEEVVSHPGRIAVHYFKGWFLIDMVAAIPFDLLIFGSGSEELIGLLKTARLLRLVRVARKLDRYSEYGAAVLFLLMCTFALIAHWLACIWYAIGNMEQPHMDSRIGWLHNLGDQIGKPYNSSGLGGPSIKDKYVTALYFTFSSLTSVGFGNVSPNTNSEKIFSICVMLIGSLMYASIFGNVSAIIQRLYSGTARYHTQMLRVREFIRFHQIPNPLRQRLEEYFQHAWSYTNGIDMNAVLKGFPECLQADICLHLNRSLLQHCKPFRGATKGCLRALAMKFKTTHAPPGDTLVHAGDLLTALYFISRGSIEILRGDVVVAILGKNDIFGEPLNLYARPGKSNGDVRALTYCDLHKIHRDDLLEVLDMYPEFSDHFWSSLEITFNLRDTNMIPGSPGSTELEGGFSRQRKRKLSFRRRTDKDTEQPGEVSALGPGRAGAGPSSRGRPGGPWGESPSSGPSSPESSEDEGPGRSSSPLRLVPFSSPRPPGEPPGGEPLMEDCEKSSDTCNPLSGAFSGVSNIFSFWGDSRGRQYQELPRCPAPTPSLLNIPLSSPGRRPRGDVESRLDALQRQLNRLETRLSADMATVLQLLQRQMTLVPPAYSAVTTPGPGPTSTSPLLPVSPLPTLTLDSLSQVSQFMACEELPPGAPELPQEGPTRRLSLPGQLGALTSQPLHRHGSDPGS

Compound	pIC50 [1]	pIC50 [2]	pKi [3]	IC50 [4]	half-life [5]	Activity (Rattus norvegicus)	clearance [6]	bioavailability [7]
CS(=O)(=O)Nc1ccc2nc(CN3CCC(Cc4ccccc4)CC3)[nH]c2c1	8.72	6.47	9.00	1500 nM				
CS(=O)(=O)Nc1ccc2[nH]c(Cc3ccc(Oc4ccccc4)cc3)nc2c1	9.14	6.92	9.17	4000 nM	1.97 h	>30 mg/kg	8.3 mL/min/kg	97%
CN(c1ccc2[nH]c(Cc3ccc(Oc4ccccc4)cc3)nc2c1)S(C)(=O)=O	7.60	6.19	6.33	2000 nM				
O=S(=O)(Nc1ccc2[nH]c(Cc3ccc(Oc4ccccc4)cc3)nc2c1)c1ccccc1	7.31	6.17	7.77	14000 nM				
CC(C)S(=O)(=O)Nc1ccc2[nH]c(CN3CCC(Cc4ccccc4)CC3)nc2c1	6.52		6.62	570 nM				
Oc1ccc2[nH]c(Cc3ccc(Oc4ccccc4)cc3)nc2c1	8.04	6.14	8.49	200 nM				
Cc1ccc(CC2CCN(Cc3nc4cc(O)ccc4[nH]3)CC2)cc1	8.24	6.41	9.40	830 nM				
Oc1ccc2[nH]c(CN3CCC(Cc4cccc(F)c4)CC3)nc2c1	7.36	5.68	8.38	520 nM				
CCS(=O)(=O)Nc1ccc2[nH]c(Cc3ccc(Oc4ccccc4)cc3)nc2c1	8.68	5.80	8.52	2800 nM				
Nc1ccc2[nH]c(Cc3ccc(Oc4ccccc4)cc3)nc2c1	7.11	6.92	6.74	2600 nM				
c1ccc(Oc2ccc(Cc3nc4ccccc4[nH]3)cc2)cc1	6.70	5.70	6.59	4200 nM				
CC(C)S(=O)(=O)Nc1ccc2[nH]c(Cc3ccc(Oc4ccccc4)cc3)nc2c1	7.85		7.82	3100 nM				

Source: ChEMBL document CHEMBL1149147, “NR2B-selective N-methyl-D-aspartate antagonists: synthesis and evaluation of 5-substituted benzimidazoles” (J Med Chem, 2004)
